In paper PMC3969088 (British Journal of Pharmacology, 2014):
Where no end group is shown, it is not given here.

What was measured:
[1] = molecular target: AM1 receptor, CLR G35A (HA-CLR G35A with FLAG-RAMP2) (human) (UniProt Q16602)
[2] = molecular target: AM1 receptor, CLR I32A (HA-CLR I32A with FLAG-RAMP2) (human) (UniProt Q16602)
[3] = molecular target: AM1 receptor, CLR I52A (HA-CLR I52A with FLAG-RAMP2) (human) (UniProt Q16602)
[4] = molecular target: AM1 receptor, CLR L34A (HA-CLR L34A with FLAG-RAMP2) (human) (UniProt Q16602)
[5] = molecular target: AM1 receptor, CLR M42A (HA-CLR M42A with FLAG-RAMP2) (human) (UniProt Q16602)
[6] = molecular target: AM1 receptor, CLR Q33A (HA-CLR Q33A with FLAG-RAMP2) (human) (UniProt Q16602)
[7] = molecular target: AM1 receptor, CLR V36A (HA-CLR V36A with FLAG-RAMP2) (human) (UniProt Q16602)
[8] = molecular target: AM2 receptor, CLR G35A (HA-CLR G35A with RAMP3) (human) (UniProt Q16602)
[9] = molecular target: AM2 receptor, CLR I32A (HA-CLR I32A with RAMP3) (human) (UniProt Q16602)
[10] = molecular target: AM2 receptor, CLR I41A (HA-CLR I41A with RAMP3) (human) (UniProt Q16602)
[11] = molecular target: AM2 receptor, CLR I52A (HA-CLR I52A with RAMP3) (human) (UniProt Q16602)
[12] = molecular target: AM2 receptor, CLR L34A (HA-CLR L34A with RAMP3) (human) (UniProt Q16602)
[13] = molecular target: AM2 receptor, CLR M42A (HA-CLR M42A with RAMP3) (human) (UniProt Q16602)
[14] = molecular target: AM2 receptor, CLR Q33A (HA-CLR Q33A with RAMP3) (human) (UniProt Q16602)
[15] = molecular target: AM2 receptor, CLR Q45A (HA-CLR Q45A with RAMP3) (human) (UniProt Q16602)
[16] = molecular target: AM2 receptor, CLR T37A (HA-CLR T37A with RAMP3) (human) (UniProt Q16602)
[17] = molecular target: AM2 receptor, CLR V36A (HA-CLR V36A with RAMP3) (human) (UniProt Q16602)
[18] = molecular target: AM2 receptor, wild type (HA-CLR with RAMP3) (human) (UniProt Q16602)
[19] = molecular target: CGRP receptor, CLR G35A (HA-CLR G35A with RAMP1) (UniProt Q16602)
[20] = molecular target: CGRP receptor, CLR I32A (HA-CLR I32A with RAMP1) (UniProt Q16602)
[21] = molecular target: CGRP receptor, CLR I41A (HA-CLR I41A with RAMP1) (UniProt Q16602)
[22] = molecular target: CGRP receptor, CLR L34A (HA-CLR L34A with RAMP1) (UniProt Q16602)
[23] = molecular target: CGRP receptor, CLR M42A (HA-CLR M42A with RAMP1) (UniProt Q16602)
[24] = molecular target: CGRP receptor, CLR Q45A (HA-CLR Q45A with RAMP1) (UniProt Q16602)
[25] = molecular target: CGRP receptor, CLR T37A (HA-CLR T37A with RAMP1) (UniProt Q16602)
[26] = molecular target: CGRP receptor, wild type (HA-CLR with RAMP1) (UniProt Q16602)
[27] = molecular target: AM1 receptor, RAMP2 E101A (HA-CLR with FLAG-RAMP2 E101A) (human) (UniProt Q16602)
[28] = molecular target: AM2 receptor, RAMP3 W84A (HA-CLR with RAMP3 W84A) (human) (UniProt Q16602)
[29] = molecular target: AM2 receptor, RAMP3 W84F (HA-CLR with RAMP3 W84F) (human) (UniProt Q16602)
[30] = molecular target: AM2 receptor, wild type (HA-CLR with RAMP3) (human) (UniProt Q16602); remark: listed apart in the source
[31] = tested on: CLR mutants at the AM1 receptor; experiment: specific binding of [125I]-rAM to CLR mutants at the AM1 receptor; parameters: species or system human; details: Cos7, 4°C 1 h
Summary of the method: (§1)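 Cos7 cells transiently cotransfected (PEI, 1 μg DNA/well total) with HA-tagged human CLR mutants plus FLAG-human RAMP2 (AM1) or untagged human RAMP3 (AM2). Cells incubated in DMEM/0.5% BSA with [125I]-rAM ([…], 30 000 cpm/well) at 4°C for 1 h, washed with ice-cold PBS, NaOH-solubilised and gamma-counted. […] Specific binding normalised to the WT mean.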

[32] = tested on: CLR mutants at the AM2 receptor; experiment: specific binding of [125I]-rAM to CLR mutants at the AM2 receptor; parameters: species or system human; details: Cos7, 4°C 1 h
Summary of the method: as §1

Human adrenomedullin 2 (AM2-47) (from UniProt Q7Z4H4 101-148) (peptide)
pEC50, cAMP production in Cos7 cells [1]: 7.92
pEC50, cAMP production in Cos7 cells [2]: 8.24
pEC50, cAMP production in Cos7 cells [3]: 8.11
pEC50, cAMP production in Cos7 cells [4]: 7.64
pEC50, cAMP production in Cos7 cells [5]: 7.86
pEC50, cAMP production in Cos7 cells [6]: 7.89
pEC50, cAMP production in Cos7 cells [7]: 7.89
pEC50, cAMP production in Cos7 cells [8]: 8.78
pEC50, cAMP production in Cos7 cells [9]: 9.47
pEC50, cAMP production in Cos7 cells [10]: 8.47
pEC50, cAMP production in Cos7 cells [11]: 9.12
pEC50, cAMP production in Cos7 cells [12]: 9.13
pEC50, cAMP production in Cos7 cells [13]: 8.61
pEC50, cAMP production in Cos7 cells [14]: 8.56
pEC50, cAMP production in Cos7 cells [15]: 8.94
pEC50, cAMP production in Cos7 cells [16]: 7.7
pEC50, cAMP production in Cos7 cells [17]: 8.62
pEC50, cAMP production in Cos7 cells; WT control paired with CLR G35A [18]: 9.09
pEC50, cAMP production in Cos7 cells; WT control paired with CLR I32A [18]: 9.83
pEC50, cAMP production in Cos7 cells; WT control paired with CLR I41A [18]: 9.32
pEC50, cAMP production in Cos7 cells; WT control paired with CLR I52A [18]: 9.29
pEC50, cAMP production in Cos7 cells; WT control paired with CLR L34A [18]: 9.42
pEC50, cAMP production in Cos7 cells; WT control paired with CLR M42A [18]: 8.82
pEC50, cAMP production in Cos7 cells; WT control paired with CLR Q33A [18]: 8.59
pEC50, cAMP production in Cos7 cells; WT control paired with CLR Q45A [18]: 8.95
pEC50, cAMP production in Cos7 cells; WT control paired with CLR T37A [18]: 9.13
pEC50, cAMP production in Cos7 cells; WT control paired with CLR V36A [18]: 9.09
pEC50, cAMP production in Cos7 cells [19]: 8.04
pEC50, cAMP production in Cos7 cells [20]: 8.52
pEC50, cAMP production in Cos7 cells [21]: 7.23
pEC50, cAMP production in Cos7 cells [22]: 8.44
pEC50, cAMP production in Cos7 cells [23]: 8.27
pEC50, cAMP production in Cos7 cells [24]: 7.97
pEC50, cAMP production in Cos7 cells [25]: 7.47
pEC50, cAMP production in Cos7 cells; WT control paired with CLR G35A [26]: 8.4
pEC50, cAMP production in Cos7 cells; WT control paired with CLR I32A [26]: 8.42
pEC50, cAMP production in Cos7 cells; WT control paired with CLR I41A [26]: 8.31
pEC50, cAMP production in Cos7 cells; WT control paired with CLR L34A [26]: 8.51
pEC50, cAMP production in Cos7 cells; WT control paired with CLR M42A [26]: 8.33
pEC50, cAMP production in Cos7 cells; WT control paired with CLR Q45A [26]: 8.65
pEC50, cAMP production in Cos7 cells; WT control paired with CLR T37A [26]: 8.31
pEC50, cAMP production in Cos7 cells; WT control paired with CLR V36A [26]: 8.42
pEC50, cAMP production in Cos7 cells [27]: 7.39
pEC50, cAMP production in Cos7 cells [28]: 9.02
pEC50, cAMP production in Cos7 cells [29]: 9.38
pEC50, cAMP production in Cos7 cells; WT control paired with RAMP3 W84A [30]: 9.62
pEC50, cAMP production in Cos7 cells; WT control paired with RAMP3 W84F [30]: 9.63

[^125I]-rAM: rat AM (rAM) iodinated using iodobeads, purified by reverse phase HPLC; radioligand (YRQSMNQGSRSTGCRFGTCTMQKLAHQIYQFTDKDKDGMAPRNKISPQGY; ends and bridges not checked; also: 125I label, residue not given here)
specific binding of [125I]-rAM ([31]; CLR I52A (printed 152A)): retained binding
specific binding of [125I]-rAM ([31]; CLR M42A and Q45A): abolished
specific binding of [125I]-rAM ([31]; CLR T37A and I41A): abolished
specific binding of [125I]-rAM ([32]; CLR M42A and Q45A): retained
specific binding of [125I]-rAM ([32]; CLR T37A and I41A): abolished
